Measured values reported in article PMC4229023 (Biomacromolecules, 2014).

Experiments:
[1] = Maximum tolerated dose study; assay type: in vivo, CD-1 mice
Outline: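 Body weight and survival were checked daily for 2 weeks. MTD was taken as the highest dose causing neither more than 15% body-weight loss nor any death within 2 weeks.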

[2] = Plasma pharmacokinetics; assay type: in vivo; conditions: 5 mg DOX/kg i.v., female BALB/c mice
[3] = test system: 4T1.2 mouse breast cancer cell line; test: MTT cytotoxicity; assay type: cell-based; conditions: 4T1.2 cells
[4] = test system: HCT-116 human colon carcinoma cell line; test: MTT cytotoxicity; assay type: cell-based; conditions: HCT-116 cells
[5] = test system: PC-3 xenografts; conditions: cited from earlier work

SMILES: COc1cccc2c1C(=O)c1c(O)c3c(c(O)c1C2=O)C[C@@](O)(C(=O)CO)C[C@@H]3O[C@H]1C[C@H](N)[C@H](O)[C@H](C)O1 [DOX, Doxorubicin]
- tolerability ([1]; 10 mg/kg DOX): well tolerated
- decrease in the body weight ([1]; 15 mg DOX/kg): > 15%
- Animal death ([1]; 15 mg DOX/kg i.v., n = 4, listed as free DOX): death of all treated mice
- maximum tolerated dose (MTD) ([1]; DOX dose, single i.v. dose, female CD-1 mice, 2 weeks): ~10 mg/kg
- Cmax [2]: 3590 ng/mL
- Vd [2]: 7.34 L/kg
- T1/2 ([2]; noncompartmental): 1.74 h
- AUC0-inf ([2]; plasma): 3430 ng·h/mL

SMILES: CC(C)=CCC/C(C)=C/CC/C(C)=C/CSc1ccccc1C(=O)O [FTS, S-trans, trans-farnesylthiosalicylic acid]
- cytotoxicity of drug-free carriers and FTS [3]: inhibited the tumor cell growth in a concentration-dependent manner
- cytotoxicity of drug-free carriers and FTS [4]: inhibited the tumor cell growth in a concentration-dependent manner

SMILES: CCCCCCCCCCCCCCCCCCN1C(=CC=CC=CC2=[N+](CCCCCCCCCCCCCCCCCC)c3ccccc3C2(C)C)C(C)(C)c2ccccc21.[O-][Cl+3]([O-])([O-])[O-] [free DiD dye, 1,1′-dioctadecyl-3,3,3′,3′-tetramethylindodicarbocyanine perchlorate]
- tumor accumulation (NIRF imaging) [5]: No obvious tumor accumulation
